Legend:
Leishmania tropica [1] = experiment: Percentage of growth inhibition of multidrug resistance Leishmania tropica Lines at 15 uM; assay type: functional
Method in brief: (§1)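 Log-phase MDR promastigotes were plated at 3 × 10⁵ cells/well in RPMI 1640-modified medium with 20% FBS and 150 µM DNM. Sesquiterpenes (DMSO stocks diluted in medium) were added and cells kept 72 h at 28 °C. MTT was added for 4 h, formazan dissolved in 20% SDS and A540 read. Growth inhibition is relative to DNM-treated controls without modulator.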

Leishmania tropica [2] = experiment: Percentage of growth inhibition of multidrug resistance Leishmania tropica Lines at 1 uM.; assay type: functional; method in brief: as §1
Leishmania tropica [3] = experiment: Percentage of growth inhibition of multidrug resistance Leishmania tropica Lines at 3 uM; assay type: functional; method in brief: as §1
Leishmania tropica [4] = experiment: Percentage of growth inhibition of multidrug resistance Leishmania tropica Lines at 7 uM.; assay type: functional; method in brief: as §1
Leishmania tropica [5] = experiment: Percent growth inhibition of wild type Leishmania tropica at 1 uM; assay type: functional
Method in brief: (§2)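 Intrinsic toxicity on the wild-type L. tropica LRC clone, with no DNM present. Log-phase promastigotes were plated at 3 × 10⁵ cells/well in RPMI 1640-modified medium with 20% FBS, with sesquiterpene diluted from DMSO stocks, for 72 h at 28 °C. MTT was added for 4 h, then 20% SDS, and A540 read. Percent growth inhibition is taken against untreated control absorbance.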

Leishmania tropica [6] = experiment: Percentage of growth inhibition of wild type Leishmania tropica Lines at 3 uM.; assay type: functional; method in brief: as §2
Leishmania tropica [7] = experiment: Percentage of growth inhibition of wild type Leishmania tropica Lines at 7 uM.; assay type: functional; method in brief: as §2
Leishmania tropica [8] = experiment: (§3) Percentage of growth inhibition of wild type Leishmania tropica lines at 15 uM; assay type: functional; method in brief: as §2
Leishmania tropica [9] = experiment: as §3; assay type: functional; remark: listed apart in the source
Method in brief: (§4)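 WT L. tropica LRC-strain promastigotes (log phase, RPMI 1640-modified medium + 20% heat-inactivated FBS, 28 °C) seeded at 3 × 10⁵ cells/well and exposed without DNM to sesquiterpenes diluted from DMSO stocks. After 72 h at 28 °C, MTT (5 mg/mL in PBS) was added for 4 h, formazan dissolved in 20% SDS, A540 read. Growth inhibition (%) calculated relative to untreated control absorbance.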

Leishmania tropica [10] = experiment: Ratio of IC50 of the multidrug resistance Leishmania tropica Line to that of IC50 of the wild type line at 15 uM; assay type: functional
Method in brief: (§5)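 Resistance index is the DNM IC50 in the MDR L. tropica line divided by the DNM IC50 in the wild-type line. MDR IC50s were obtained with sesquiterpene at 7 or 15 µM. Growth was read by 72 h MTT assay at 28 °C. Data are from three independent experiments.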

Leishmania tropica [11] = experiment: Ratio of IC50 of the multidrug resistance Leishmania tropica Line to that of IC50 of the wild type line at 7 uM; assay type: functional; method in brief: as §5
Leishmania tropica [12] = experiment: Percentage of growth inhibition of multidrug resistance Leishmania tropica Lines at 1 uM; assay type: functional; method in brief: as §1
Leishmania tropica [13] = experiment: Percentage of growth inhibition of wild type Leishmania tropica Lines at 7 uM; assay type: functional; method in brief: as §4
Leishmania tropica [14] = experiment: Concentration required to inhibit the growth of multidrug resistance Leishmania tropica Line in the presence of DNM at 15 uM; assay type: functional, organism-based
Leishmania tropica [15] = experiment: Concentration required to inhibit the growth of multidrug resistance Leishmania tropica Line in the presence of DNM at 7 uM; assay type: functional, organism-based
Leishmania tropica [16] = experiment: Percentage of growth inhibition of multidrug resistance Leishmania tropica Lines at 3 uM.; assay type: functional; method in brief: as §1
Leishmania tropica [17] = experiment: Percentage of growth inhibition of multidrug resistance Leishmania tropica Lines at 7 uM; Value ranges from 0 to 6%; assay type: functional; method in brief: as §1
Leishmania tropica [18] = experiment: Percentage of growth inhibition of wild type Leishmania tropica Lines at 3 uM; assay type: functional; method in brief: as §4

| Structure (SMILES) | inhibition at 15 µM (Leishmania tropica [1]) | inhibition at 1 µM (Leishmania tropica [2]) | inhibition at 3 µM (Leishmania tropica [3]) | inhibition at 7 µM (Leishmania tropica [4]) | inhibition at 1 µM (Leishmania tropica [5]) | inhibition at 3 µM (Leishmania tropica [6]) | inhibition at 7 µM (Leishmania tropica [7]) | inhibition at 15 µM (Leishmania tropica [8]) | inhibition at 15 µM (Leishmania tropica [9]) | RI (Leishmania tropica [10]) | RI (Leishmania tropica [11]) | inhibition at 1 µM (Leishmania tropica [12]) | inhibition at 7 µM (Leishmania tropica [13]) | IC50 (Leishmania tropica [14]) | IC50 (Leishmania tropica [15]) | inhibition at 3 µM (Leishmania tropica [16]) | inhibition at 7 µM (Leishmania tropica [17]) | inhibition at 3 µM (Leishmania tropica [18]) |
| --- | --- | --- | --- | --- | --- | --- | --- | --- | --- | --- | --- | --- | --- | --- | --- | --- | --- | --- |
| CCCCCCCCCCCC(=O)O[C@@H]1C2C[C@H](OC(=O)c3ccco3)[C@]3(C)[C@@H](OC(C)=O)[C@@H](OC(C)=O)C[C@](C)(O)C13OC2(C)C (some centres not stated) | 80.5% | < 6% | 8.8% | 29.2% | < 6% | < 6% | < 6% | < 6% | – | – | – | – | – | – | – | – | – | – |
| CC(=O)O[C@H]1[C@@H](OC(=O)c2ccccc2)C[C@](C)(O)C23OC(C)(C)C(C[C@H](OC(=O)c4ccco4)[C@]12C)[C@H]3O (some centres not stated) | 81.9% | < 6% | 11.1% | 41.1% | < 6% | < 6% | < 6% | – | 8% | – | – | – | – | – | – | – | – | – |
| CC(=O)O[C@H]1C[C@](C)(O)C23OC(C)(C)C(C[C@H](OC(=O)c4ccco4)[C@]2(C)[C@H]1OC(C)=O)[C@H]3OC(=O)c1ccco1 (some centres not stated) | 94.4% | – | 83.5% | 90.9% | < 6% | < 6% | – | – | 15.2% | 2.3 | 7.8 | 24.5% | 9.7% | 9 µM | 30 µM | – | – | – |
| CC(=O)O[C@H]1C[C@](C)(O)C23OC(C)(C)C(C[C@H](OC(=O)c4ccco4)[C@]2(C)[C@H]1OC(C)=O)[C@H]3OC(=O)C(F)(F)F (some centres not stated) | 7.1% | < 6% | – | – | < 6% | < 6% | < 6% | < 6% | – | – | – | – | – | – | – | 6% | 6% | – |
| CC(=O)O[C@H]1[C@@H](OC(=O)c2ccccc2)C[C@](C)(O)C23OC(C)(C)C(C[C@H](OC(=O)c4ccco4)[C@]12C)[C@H]3OC(=O)c1ccco1 (some centres not stated) | 92.7% | – | 74.8% | 93.7% | < 6% | – | – | – | 35.3% | – | – | 11.7% | 21.4% | – | – | – | – | 16.5% |
| CC(=O)O[C@H]1[C@@H](OC(=O)c2ccco2)C[C@](C)(O)C23OC(C)(C)C(C[C@H](OC(=O)c4ccco4)[C@]12C)[C@H]3O (some centres not stated) | 44.5% | < 6% | – | 28.5% | < 6% | < 6% | < 6% | < 6% | – | – | – | – | – | – | – | < 6% | – | – |
| COc1ccc(C(=O)O[C@@H]2C3C[C@H](OC(=O)c4ccco4)[C@]4(C)[C@@H](OC(C)=O)[C@@H](OC(C)=O)C[C@](C)(O)C24OC3(C)C)cc1 (some centres not stated) | 98.4% | – | 35.4% | 85% | < 6% | < 6% | < 6% | – | 17.2% | – | – | 11.9% | – | – | – | – | – | – |
| CCCCCCCCCCCC(=O)O[C@@H]1C2C[C@H](OC(=O)c3ccco3)[C@]3(C)[C@@H](OC(C)=O)[C@@H](OC(=O)c4ccccc4)C[C@](C)(O)C13OC2(C)C (some centres not stated) | 9.2% | < 6% | – | – | < 6% | < 6% | < 6% | < 6% | – | – | – | – | – | – | – | 6% | 6% | – |
| CC(=O)O[C@H]1[C@@H](OC(=O)c2ccccc2)C[C@](C)(O)C23OC(C)(C)C(C[C@H](OC(=O)c4ccco4)[C@]12C)[C@H]3OC(=O)C(C)(C)C (some centres not stated) | 77.6% | < 6% | – | 25.9% | < 6% | < 6% | < 6% | < 6% | – | – | – | – | – | – | – | 11.2% | – | – |
| CC(=O)O[C@H]1[C@@H](OC(=O)c2ccccc2)C[C@](C)(O)C23OC(C)(C)C(C[C@H](OC(=O)c4ccco4)[C@]12C)[C@H]3OC(=O)C(F)(F)F (some centres not stated) | 36.9% | < 6% | – | 9.7% | < 6% | < 6% | < 6% | < 6% | – | – | – | – | – | – | – | < 6% | – | – |
| CC(=O)O[C@@H]1C2C[C@H](OC(=O)c3ccco3)[C@]3(C)[C@@H](OC(C)=O)[C@@H](OC(=O)c4ccccc4)C[C@](C)(O)C13OC2(C)C (some centres not stated) | 45% | < 6% | – | 14.3% | < 6% | < 6% | < 6% | < 6% | – | – | – | – | – | – | – | 6% | – | – |
| CC(=O)O[C@H]1C[C@](C)(O)C23OC(C)(C)C(C[C@H](OC(=O)c4ccco4)[C@]2(C)[C@H]1OC(C)=O)[C@H]3OC(=O)C(C)(C)C (some centres not stated) | 96.7% | – | 44.5% | 82.5% | < 6% | < 6% | < 6% | < 6% | – | – | – | 18.1% | – | – | – | – | – | – |
| CC(=O)O[C@H]1[C@@H](OC(=O)c2ccco2)C[C@](C)(O)C23OC(C)(C)C(C[C@H](OC(=O)c4ccco4)[C@]12C)[C@H]3OC(=O)c1ccco1 (some centres not stated) | 93.5% | – | 52.9% | 86.2% | < 6% | – | – | – | 23.4% | – | – | 10% | 18.1% | – | – | – | – | 13.8% |
| CC(=O)O[C@H]1C[C@](C)(O)C23OC(C)(C)C(C[C@H](OC(=O)c4ccco4)[C@]2(C)[C@H]1OC(C)=O)[C@H]3O (some centres not stated) | 10.9% | < 6% | – | – | < 6% | < 6% | < 6% | < 6% | – | – | – | – | – | – | – | < 6% | 6% | – |
| CC(=O)OC[C@]12[C@@H](OC(=O)c3ccccc3)CC3[C@@H](OC(=O)c4ccccc4)C1(OC3(C)C)[C@@](C)(O)C[C@H](OC(C)=O)[C@@H]2OC(C)=O (some centres not stated) | 90.9% | – | 77.5% | 89.9% | < 6% | – | – | – | 15.2% | 5.2 | 10.2 | 18% | 11% | 20 µM | 39 µM | – | – | 6.9% |
| CC(=O)O[C@H]1C[C@](C)(O)C23OC(C)(C)C(C[C@H](OC(=O)c4ccco4)[C@]2(C)[C@H]1OC(C)=O)[C@H]3OC(=O)c1ccc([N+](=O)[O-])cc1 (some centres not stated) | 59.5% | < 6% | – | 15.5% | < 6% | < 6% | < 6% | < 6% | – | – | – | – | – | – | – | 6% | – | – |
| CC(=O)O[C@H]1C[C@](C)(O)C23OC(C)(C)C(C[C@H](OC(=O)c4ccco4)[C@]2(C)[C@H]1OC(C)=O)[C@H]3OC(C)=O (some centres not stated) | 50.6% | < 6% | – | 17.1% | < 6% | < 6% | < 6% | < 6% | – | – | – | – | – | – | – | < 6% | – | – |
| CC(=O)O[C@H]1[C@@H](O)C[C@](C)(O)C23OC(C)(C)C(C[C@H](OC(=O)c4ccco4)[C@]12C)[C@H]3OC(=O)c1ccco1 (some centres not stated) | 28.7% | < 6% | – | 9.1% | < 6% | < 6% | < 6% | < 6% | – | – | – | – | – | – | – | 6% | – | – |
| CC(=O)O[C@H]1CC[C@](C)(O)C23OC(C)(C)C(C[C@H](OC(=O)c4ccco4)[C@]12C)[C@H]3OC(=O)c1ccco1 (some centres not stated) | 89.9% | – | 66.9% | 89% | < 6% | – | – | – | 24.6% | – | – | 20.3% | 16.4% | – | – | – | – | 14.8% |
| CC(=O)OC[C@]12[C@@H](OC(=O)c3ccco3)CC3[C@@H](OC(=O)c4ccco4)C1(OC3(C)C)[C@@](C)(O)C[C@H](OC(C)=O)[C@@H]2OC(C)=O (some centres not stated) | 94.3% | – | 79.6% | 89.5% | < 6% | < 6% | < 6% | – | 7.2% | 2.9 | 8.7 | 25.7% | – | 11 µM | 33.3 µM | – | – | – |
